We go through 21 compounds from ChEMBL document CHEMBL2390836, “Synthesis and antitumor activities of naturally occurring oleanolic acid triterpenoid saponins and their derivatives” (Eur J Med Chem, 2013).

Some results are limits rather than exact numbers.

What all share (format): functional, cell-based
In test [1] the test system is A-375. Briefly: Cytotoxicity against human A375 cells after 72 hrs by sulforhodamine B assay. The following applies: A-375, 72 h. A digest of the protocol:
(§1)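 Cells seeded in 96-well plates and exposed in triplicate to a concentration gradient at 37 °C for 72 h. Total protein staining with sulforhodamine B was the read-out. IC50 was calculated by the Logit method from at least three independent experiments.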

Test [2] deals with A549. The test is described as follows: Cytotoxicity against human A549 cells after 72 hrs by sulforhodamine B assay. As to conditions: A549, 72 h. An outline of the steps:
as §1

For test [3], the system named is HL-60. Briefly: Cytotoxicity against human HL60 cells after 72 hrs by MTT assay. As to conditions: HL-60, 72 h. An outline of the steps: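 HL-60 human promyelocytic leukemia cells were plated in 96 wells and treated in triplicate with graded concentrations at 37 °C for 72 h. Viability was read by MTT reduction. IC50 was obtained by the Logit method from at least three independent experiments.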

Regarding `C[C@@H]1O[C@@H](O[C@@H]2[C@@H](O)[C@H](C)O[C@@H](O[C@H]3[C@H](O[C@H]4CC[C@]5(C)[C@H]6CC=C7[C@@H]8CC(C)(C)CC[C@]8(C(=O)O)CC[C@@]7(C)[C@]6(C)CC[C@H]5C4(C)C)OC[C@@H](O)[C@@H]3O)[C@@H]2O)[C@H](O)[C@H](O)[C@H]1O`, the 50% inhibitory concentration (IC50) in test [1] worked out at 8.4 µM; in test [2] it was 16.2 µM; in test [3], 9.3 µM.

As to `C[C@@H]1O[C@@H](O[C@H]2[C@H](O[C@H]3CC[C@]4(C)[C@H]5CC=C6[C@@H]7CC(C)(C)CC[C@]7(C(=O)O)CC[C@@]6(C)[C@]5(C)CC[C@H]4C3(C)C)OC[C@@H](O)[C@@H]2O)[C@H](O)[C@H](O)[C@H]1O`, the IC50 in test [1] came out at 5 µM; in test [2], 10.7 µM; in test [3] it was 3.6 µM.

On to `C[C@@H]1O[C@@H](O[C@H]2[C@@H](O[C@H]3CC[C@]4(C)[C@H]5CC=C6[C@@H]7CC(C)(C)CC[C@]7(C(=O)O)CC[C@@]6(C)[C@]5(C)CC[C@H]4C3(C)C)OC[C@H](O)[C@@H]2O)[C@H](O)[C@H](O)[C@H]1O`, for which the IC50 in test [1], in test [2] and in test [3] was greater than 20 µM throughout.

`C[C@@H]1O[C@@H](O[C@H]2[C@H](O[C@H]3CC[C@]4(C)[C@H]5CC=C6[C@@H]7CC(C)(C)CC[C@]7(C(=O)O)CC[C@@]6(C)[C@]5(C)CC[C@H]4C3(C)C)O[C@H](CO)[C@H](O)[C@@H]2O)[C@H](O)[C@H](O)[C@H]1O`: the IC50 in test [1] was 5.1 µM; in test [2], 12.4 µM; in test [3] it was 2.5 µM.

For `C[C@@H]1O[C@@H](O[C@H]2[C@@H](O)[C@@H](CO)O[C@@H](O[C@H]3CC[C@]4(C)[C@H]5CC=C6[C@@H]7CC(C)(C)CC[C@]7(C(=O)O)CC[C@@]6(C)[C@]5(C)CC[C@H]4C3(C)C)[C@@H]2O)[C@H](O)[C@H](O)[C@H]1O`, the IC50 in test [1] was 15.4 µM; in test [2], 15.2 µM; in test [3], greater than 20 µM.

In the case of `C[C@@H]1O[C@@H](O[C@H]2[C@H]3OC(c4ccccc4)OC[C@H]3O[C@@H](O[C@H]3CC[C@]4(C)[C@H]5CC=C6[C@@H]7CC(C)(C)CC[C@]7(C(=O)O)CC[C@@]6(C)[C@]5(C)CC[C@H]4C3(C)C)[C@@H]2O[C@@H]2O[C@@H](C)[C@H](O)[C@@H](O)[C@H]2O)[C@H](O)[C@H](O)[C@H]1O` (stereo partly drawn), the 50% inhibitory concentration (IC50) in test [1], in test [2] and in test [3] was greater than 20 µM each time.

On to `C[C@@H]1O[C@@H](O[C@H]2[C@H](O[C@H]3CC[C@]4(C)[C@H]5CC=C6[C@@H]7CC(C)(C)CC[C@]7(C(=O)O)CC[C@@]6(C)[C@]5(C)CC[C@H]4C3(C)C)O[C@H](CO)[C@@H](O)[C@@H]2O)[C@H](O)[C@H](O)[C@H]1O`, for which the half-inhibitory concentration (IC50) in test [1] is 11.6 µM; in test [2], 23.5 µM; in test [3], 12.9 µM.

In the case of `C[C@@H]1O[C@@H](O[C@@H]2[C@@H](O)[C@H](O[C@H]3CC[C@]4(C)[C@H]5CC=C6[C@@H]7CC(C)(C)CC[C@]7(C(=O)O)CC[C@@]6(C)[C@]5(C)CC[C@H]4C3(C)C)O[C@H](CO)[C@H]2O)[C@H](O)[C@H](O)[C@H]1O`, the IC50 in test [1], in test [2] and in test [3] was greater than 20 µM in each case.

`C[C@@H]1O[C@@H](O[C@H]2[C@H](O[C@H]3CC[C@]4(C)[C@H]5CC=C6[C@@H]7CC(C)(C)CC[C@]7(C(=O)O)CC[C@@]6(C)[C@]5(C)CC[C@H]4C3(C)C)O[C@H](CO)[C@@H](O)[C@@H]2O[C@@H]2O[C@@H](C)[C@H](O)[C@@H](O)[C@H]2O)[C@H](O)[C@H](O)[C@H]1O`: the IC50 in test [1], in test [2] and in test [3] was greater than 20 µM in each case.

As to `C[C@@H]1O[C@@H](O[C@H]2[C@H](O)[C@@H](O)[C@H](OC[C@H]3O[C@@H](OC(=O)[C@]45CCC(C)(C)C[C@H]4C4=CC[C@@H]6[C@@]7(C)CC[C@H](O[C@@H]8OC[C@@H](O)[C@H](O)[C@H]8O)C(C)(C)[C@@H]7CC[C@@]6(C)[C@]4(C)CC5)[C@H](O)[C@@H](O)[C@@H]3O)O[C@@H]2CO)[C@H](O)[C@H](O)[C@H]1O`, the IC50 in test [1] stood at 13.5 µM; in test [2] it was 11.9 µM; in test [3], 5.7 µM.

Consider `C[C@@H]1O[C@@H](O[C@H]2[C@H](O[C@H]3CC[C@]4(C)[C@H]5CC=C6[C@@H]7CC(C)(C)CC[C@]7(C(=O)O)CC[C@@]6(C)[C@]5(C)CC[C@H]4C3(C)C)OC[C@@H](O)[C@@H]2O)[C@H](O)[C@H](O[C@@H]2O[C@H](CO)[C@@H](O)[C@H](O)[C@H]2O)[C@H]1O`, for which the figures for the IC50 in test [1], in test [2] and in test [3] were 5.5 µM, 14.7 µM and 4.6 µM, respectively.

On to `C[C@@H]1O[C@H](O[C@H]2[C@H](O[C@H]3CC[C@]4(C)[C@H]5CC=C6[C@@H]7CC(C)(C)CC[C@]7(C(=O)O)CC[C@@]6(C)[C@]5(C)CC[C@H]4C3(C)C)OC[C@H](O)[C@@H]2O)[C@H](O)[C@H](O)[C@H]1O`, for which the half-inhibitory concentration (IC50) in test [1] was 7.7 µM; in test [2], 17.5 µM; in test [3] it was 4.2 µM.

Regarding `C[C@@H]1O[C@@H](O[C@H]2[C@H](O[C@H]3CC[C@]4(C)[C@H]5CC=C6[C@@H]7CC(C)(C)CC[C@]7(C(=O)O)CC[C@@]6(C)[C@]5(C)CC[C@H]4C3(C)C)OC[C@H](O)[C@@H]2O)[C@H](O)[C@H](O[C@@H]2OC[C@@H](O)[C@H](O)[C@H]2O)[C@H]1O`, the IC50 worked out at 8.9 µM in test [1], 15.4 µM in test [2] and 3.4 µM in test [3].

With `C[C@@H]1O[C@@H](O[C@H]2[C@H](O[C@H]3CC[C@]4(C)[C@H]5CC=C6[C@@H]7CC(C)(C)CC[C@]7(C(=O)O)CC[C@@]6(C)[C@]5(C)CC[C@H]4C3(C)C)OC[C@@H](O)[C@@H]2O)[C@H](O)[C@H](O[C@@H]2OC[C@@H](O)[C@H](O)[C@H]2O)[C@H]1O`, the concentration for half-maximal inhibition (IC50) in test [1] turned out to be 6.3 µM; in test [2], 11.5 µM; in test [3] it was 4.5 µM.

For the compound `C[C@@H]1O[C@@H](O[C@H]2[C@H](O[C@H]3CC[C@]4(C)[C@H]5CC=C6[C@@H]7CC(C)(C)CC[C@]7(C(=O)O)CC[C@@]6(C)[C@]5(C)CC[C@H]4C3(C)C)OC[C@@H](O)[C@@H]2O)[C@H](O)[C@H](O[C@@H]2O[C@H](CO)[C@@H](O[C@@H]3O[C@H](CO)[C@@H](O)[C@H](O)[C@H]3O)[C@H](O)[C@H]2O)[C@H]1O`, the IC50 in test [1] amounted to 6.1 µM; in test [2] it was 7.8 µM; in test [3], 2.5 µM.

For `C[C@@H]1O[C@@H](O[C@H]2[C@H](O[C@H]3CC[C@]4(C)[C@H]5CC=C6[C@@H]7CC(C)(C)CC[C@]7(C(=O)O)CC[C@@]6(C)[C@]5(C)CC[C@H]4C3(C)C)OC[C@H](O)[C@@H]2O)[C@H](O)[C@H](O[C@@H]2O[C@H](CO)[C@@H](O[C@@H]3O[C@H](CO)[C@@H](O)[C@H](O)[C@H]3O)[C@H](O)[C@H]2O)[C@H]1O`, the IC50 in test [1] turned out to be 5.9 µM; in test [2], 7.9 µM; in test [3], 3.5 µM.

Turning to `C[C@@H]1O[C@@H](O[C@H]2[C@H](O[C@H]3CC[C@]4(C)[C@H]5CC=C6[C@@H]7CC(C)(C)CC[C@]7(C(=O)O)CC[C@@]6(C)[C@]5(C)CC[C@H]4C3(C)C)OC[C@H](O)[C@@H]2O)[C@H](O)[C@H](O[C@@H]2O[C@H](CO)[C@@H](O)[C@H](O)[C@H]2O)[C@H]1O`, the IC50 is 12.1 µM in test [1], 16.7 µM in test [2] and 6.1 µM in test [3].

With `C[C@@H]1O[C@@H](O[C@H]2[C@H](O[C@H]3CC[C@]4(C)[C@H]5CC=C6[C@@H]7CC(C)(C)CC[C@]7(C(=O)O)CC[C@@]6(C)[C@]5(C)CC[C@H]4C3(C)C)OC[C@H](O)[C@@H]2O)[C@H](O)[C@H](O)[C@H]1O`, the figures for the IC50 in test [1], in test [2] and in test [3] were 8.4 µM, 15.8 µM and 9.2 µM, respectively.

For `C[C@@H]1O[C@@H](O[C@H]2[C@H](O[C@H]3CC[C@]4(C)[C@H]5CC=C6[C@@H]7CC(C)(C)CC[C@]7(C(=O)O)CC[C@@]6(C)[C@]5(C)CC[C@H]4C3(C)C)OC[C@H](O)[C@@H]2O)[C@H](O)[C@H](O[C@@H]2OC[C@@H](O[C@@H]3O[C@H](CO)[C@@H](O)[C@H](O)[C@H]3O)[C@H](O)[C@H]2O)[C@H]1O`, the IC50 in test [1] was 22.1 µM; in test [2], greater than 20 µM; in test [3] it was 4.2 µM.

As to `CC1(C)CC[C@]2(C(=O)O)CC[C@]3(C)C(=CC[C@@H]4[C@@]5(C)CC[C@H](O[C@@H]6O[C@H](CO)[C@H](O)[C@H](O)[C@H]6O[C@@H]6O[C@H](CO)[C@@H](O)[C@H](O)[C@H]6O)C(C)(C)[C@@H]5CC[C@]43C)[C@@H]2C1`, the figures for the IC50 in test [1], in test [2] and in test [3] were 9.7 µM, 17.9 µM and 10.1 µM, respectively.

Consider `C[C@@H]1O[C@@H](O[C@H]2[C@H](O[C@H]3CC[C@]4(C)[C@H]5CC=C6[C@@H]7CC(C)(C)CC[C@]7(C(=O)O)CC[C@@]6(C)[C@]5(C)CC[C@H]4C3(C)C)OC[C@H](O[C@@H]3O[C@H](CO)[C@@H](O)[C@H](O)[C@H]3O)[C@@H]2O)[C@H](O)[C@H](O[C@@H]2O[C@H](CO)[C@@H](O[C@@H]3O[C@H](CO)[C@@H](O)[C@H](O)[C@H]3O)[C@H](O)[C@H]2O)[C@H]1O`, for which the IC50 in test [1] worked out at 3.5 µM; in test [2] it was 6.2 µM; in test [3], 3.1 µM.
